From ChEMBL document CHEMBL3244400, “Synthesis of 3,4-dihydro-4-oxothieno[2,3-d]pyrimidine-2-carboxylates, a new series of orally active antiallergy agents” (J Med Chem, 1979)
Activity calls are given as the source filed them. The rule behind the calls is not given here.

Experiments:
[1] = tested on: Rattus norvegicus; experiment: Antiallergic activity against egg albumin-induced anaphylaxis in sensitized rat at 30 mg/kg, po administered 15 mins prior to antigen challenge as single dose measured up to 4 hrs by passive cutaneous anaphylaxis test; type: functional, organism-based; set-up: dose 30 mg/kg
Method in brief: (§1)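 Male Sprague–Dawley or Wistar rats (100–150 g) were passively sensitized by two intradermal dilutions of rat anti-egg-albumin serum, which was mainly IgE and raised with EA im (10 mg/kg) plus killed pertussis vaccine iv. After 48 h, drug or vehicle was given. Rats were then challenged iv with EA plus Evans Blue (25 mg/kg each). Spot diameter was read 20–30 min later; ≥5 rats/compound. % inhibition was calculated versus control mean diameter.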

[2] = tested on: Rattus norvegicus; experiment: Antiallergic activity against egg albumin-induced anaphylaxis in po dosed sensitized rat compound administered 15 mins prior to antigen challenge as single dose by passive cutaneous anaphylaxis test; type: functional; method in brief: as §1
[3] = tested on: Rattus norvegicus; experiment: Antiallergic activity against egg albumin-induced anaphylaxis in sensitized rat at 25 mg/kg, po administered 15 mins prior to antigen challenge as single dose measured up to 4 hrs by passive cutaneous anaphylaxis test; type: functional, organism-based; set-up: dose 25 mg/kg; method in brief: as §1
[4] = tested on: Rattus norvegicus; experiment: Antiallergic activity against egg albumin-induced anaphylaxis in sensitized rat at 50 mg/kg, po administered 15 mins prior to antigen challenge as single dose measured up to 4 hrs by passive cutaneous anaphylaxis test; type: functional, organism-based; set-up: dose 50 mg/kg; method in brief: as §1
[5] = tested on: Rattus norvegicus; experiment: Antiallergic activity against egg albumin-induced anaphylaxis in iv dosed sensitized rat compound administered 15 mins prior to antigen challenge as single dose by passive cutaneous anaphylaxis test; type: functional; method in brief: as §1
[6] = tested on: Rattus norvegicus; experiment: Antiallergic activity against egg albumin-induced anaphylaxis in sensitized rat at 10 mg/kg, po administered 15 mins prior to antigen challenge as single dose measured up to 4 hrs by passive cutaneous anaphylaxis test; type: functional, organism-based; set-up: dose 10 mg/kg; method in brief: as §1
[7] = tested on: Rattus norvegicus; experiment: Antiallergic activity against egg albumin-induced anaphylaxis in sensitized rat at 5 mg/kg, po administered 15 mins prior to antigen challenge as single dose measured up to 4 hrs by passive cutaneous anaphylaxis test; type: functional, organism-based; set-up: dose 5 mg/kg; method in brief: as §1
[8] = tested on: Mast cell; experiment: Inhibition of histamine release in Sprague-Dawley rat peritoneal mast cells at 20 uM after 10 mins by fluorimetry relative to control; type: functional
Method in brief: (§2)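 Peritoneal lavage cells from male Sprague–Dawley rats (200–300 g) were sensitized for 2 h at 37 °C in rat anti-EA serum with heparin. Cells were resuspended in buffered HBSS and challenged with EA. Drug was added together with antigen. After 10 min incubation, histamine was measured fluorimetrically. % inhibition was calculated versus release without drug.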

[9] = tested on: Mast cell; experiment: Inhibition of histamine release in Sprague-Dawley rat peritoneal mast cells at 1.25 uM after 10 mins by fluorimetry relative to control; type: functional; method in brief: as §2
[10] = tested on: Mast cell; experiment: Inhibition of histamine release in Sprague-Dawley rat peritoneal mast cells at 5 uM after 10 mins by fluorimetry relative to control; type: functional; method in brief: as §2
[11] = tested on: Rattus norvegicus; experiment: Inhibition of egg albumin-induced allergic bronchospasm in sensitized, spontaneously breathing and anesthesized Harlan-Wistar rat assessed as inhibition of control allergic bronchospasm response compound administered intraduodenally 15 min prior to antigen challenge; type: functional
Method in brief: (§3)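 Male Harlan-Wistar rats (225–275 g) were sensitized with EA im (1 mg/rat) plus pertussis vaccine ip. After 13–15 days they were urethane-anesthetized (1.5 g/kg ip). Drug was given intraduodenally in methocel or iv in saline, then EA 2 mg/rat iv. Pulmonary ventilation pressure and mean arterial pressure were recorded. Individual responses were compared with a separate vehicle-control group mean; 4–15 rats/group.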

[12] = tested on: Plasma; experiment: Drug metabolism in Sprague-Dawley rat plasma assessed as sodium 2-carboxy-6-ethyl-4a,7a-dihydrothieno[2,3-d]pyrimidin-4-olate formation at 50 mg/kg, po; type: ADME, organism-based; set-up: dose 50 mg/kg, route oral; conditions: in vivo
Method in brief: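 Mature Sprague–Dawley rats (150–200 g) were fasted overnight and given a single 50 mg/kg oral dose. Blood was taken at 0.5–6 h, two rats per time point. Plasma (1 mL) was acidified to pH 1–2 and extracted twice with CHCl₃. The dried residue was taken up in methanol and quantified by reverse-phase C-18 HPLC.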

[13] = tested on: Rattus norvegicus; experiment: Inhibition of egg albumin-induced allergic bronchospasm in sensitized, spontaneously breathing and anesthesized Harlan-Wistar rat assessed as inhibition of control allergic hypotension response at 0.39 mg/kg administered intraduodenally 15 min prior to antigen challenge; type: functional; conditions: route intraduodenal; method in brief: as §3
[14] = tested on: Rattus norvegicus; experiment: Inhibition of egg albumin-induced allergic bronchospasm in sensitized, spontaneously breathing and anesthesized Harlan-Wistar rat assessed as drop in pulmonary arterial blood pressure at 0.78 mg/kg administered intraduodenally 15 min prior to antigen challenge (reference value: 32.2 +/- 4.7 %); type: functional; conditions: route intraduodenal; method in brief: as §3
[15] = tested on: Rattus norvegicus; experiment: Inhibition of egg albumin-induced allergic bronchospasm in sensitized, spontaneously breathing and anesthesized Harlan-Wistar rat assessed as drop in pulmonary arterial blood pressure at 3.125 mg/kg administered intraduodenally 15 min prior to antigen challenge (reference value: 32.2 +/- 4.7 %); type: functional; conditions: route intraduodenal; method in brief: as §3
[16] = tested on: Rattus norvegicus; experiment: Inhibition of egg albumin-induced allergic bronchospasm in sensitized, spontaneously breathing and anesthesized Harlan-Wistar rat assessed as inhibition of control allergic bronchospasm response at 0.78 mg/kg administered intraduodenally 15 min prior to antigen challenge; type: functional; conditions: route intraduodenal; method in brief: as §3
[17] = tested on: Rattus norvegicus; experiment: Inhibition of egg albumin-induced allergic bronchospasm in sensitized, spontaneously breathing and anesthesized Harlan-Wistar rat assessed as inhibition of control allergic bronchospasm response at 0.39 mg/kg administered intraduodenally 15 min prior to antigen challenge; type: functional; conditions: route intraduodenal; method in brief: as §3
[18] = tested on: Rattus norvegicus; experiment: Inhibition of egg albumin-induced allergic bronchospasm in sensitized, spontaneously breathing and anesthesized Harlan-Wistar rat assessed as drop in mean arterial blood pressure at 0.39 mg/kg administered intraduodenally 15 min prior to antigen challenge (reference value: 46.3 +/- 3.5 %); type: functional; conditions: route intraduodenal; method in brief: as §3
[19] = tested on: Rattus norvegicus; experiment: Inhibition of egg albumin-induced allergic bronchospasm in sensitized, spontaneously breathing and anesthesized Harlan-Wistar rat assessed as inhibition of control allergic hypotension response compound administered intraduodenally 15 min prior to antigen challenge; type: functional; conditions: in the assay text read “bronchospasm response” for “hypotension response”; method in brief: as §3
[20] = tested on: Rattus norvegicus; experiment: Inhibition of egg albumin-induced allergic bronchospasm in sensitized, spontaneously breathing and anesthesized Harlan-Wistar rat assessed as inhibition of control allergic hypotension response at 3.125 mg/kg administered intraduodenally 15 min prior to antigen challenge; type: functional; conditions: route intraduodenal; method in brief: as §3
[21] = tested on: Rattus norvegicus; experiment: Inhibition of egg albumin-induced allergic bronchospasm in sensitized, spontaneously breathing and anesthesized Harlan-Wistar rat assessed as inhibition of control allergic hypotension response at 0.78 mg/kg administered intraduodenally 15 min prior to antigen challenge; type: functional; conditions: route intraduodenal; method in brief: as §3
[22] = tested on: Rattus norvegicus; experiment: Inhibition of egg albumin-induced allergic bronchospasm in sensitized, spontaneously breathing and anesthesized Harlan-Wistar rat assessed as drop in pulmonary arterial blood pressure at 0.39 mg/kg administered intraduodenally 15 min prior to antigen challenge (reference value: 32.2 +/- 4.7 %); type: functional; conditions: route intraduodenal; method in brief: as §3
[23] = tested on: Rattus norvegicus; experiment: Inhibition of egg albumin-induced allergic bronchospasm in sensitized, spontaneously breathing and anesthesized Harlan-Wistar rat assessed as drop in mean arterial blood pressure at 3.125 mg/kg administered intraduodenally 15 min prior to antigen challenge (reference value: 46.3 +/- 3.5 %); type: functional; conditions: route intraduodenal; method in brief: as §3
[24] = tested on: Rattus norvegicus; experiment: Inhibition of egg albumin-induced allergic bronchospasm in sensitized, spontaneously breathing and anesthesized Harlan-Wistar rat assessed as drop in mean arterial blood pressure at 0.78 mg/kg administered intraduodenally 15 min prior to antigen challenge (reference value: 46.3 +/- 3.5 %); type: functional; conditions: route intraduodenal; method in brief: as §3
[25] = tested on: Rattus norvegicus; experiment: Inhibition of egg albumin-induced allergic bronchospasm in sensitized, spontaneously breathing and anesthesized Harlan-Wistar rat assessed as inhibition of control allergic bronchospasm response at 3.125 mg/kg administered intraduodenally 15 min prior to antigen challenge; type: functional; conditions: route intraduodenal; method in brief: as §3

Cc1c(CC(C)C)sc2nc(C(=O)O)[nH]c(=O)c12
Activity [1]: Active

CCOC(=O)c1nc2sc(CC(C)C)c(C)c2c(=O)[nH]1
ED50 [2]: 8.1 mg/kg

Cc1csc2nc(C(=O)[O-])nc([O-])c12.O.[Na+].[Na+]
ED50 [2]: 50 mg/kg

CCOC(=O)c1nc2sc(CC)cc2c(=O)o1
ED50 [2]: 34.4 mg/kg

CCc1sc2nc(C(=O)O)nc(O)c2c1N
Activity [3]: inactive

CC(=O)c1sc2nc(C(=O)O)nc(O)c2c1C
Activity [4]: inactive

CCOC(=O)c1nc2sc(CC)c(C)c2c(=O)[nH]1
ED50 [2]: 11.3 mg/kg

CCOC(=O)C(=O)Nc1sccc1C(N)=O
ED50 [2]: 4.5 mg/kg | ED50 [5]: 0.2 mg/kg | Activity [1]: Active

CCCCCCc1cc2c(=O)[nH]c(C(=O)OCC)nc2s1
ED50 [2]: > 5 mg/kg

CCOC(=O)c1nc2sc(N)c(C)c2c(=O)[nH]1
ED50 [2]: < 50 mg/kg

CCc1sc2nc(C(=O)[O-])nc([O-])c2c1C.O.[Na+].[Na+]
ED50 [2]: 10 mg/kg

CCOC(=O)c1nc2sccc2c(=O)[nH]1
ED50 [2]: > 25 mg/kg

CCOC(=O)c1nc2sc(C(C)C)cc2c(=O)o1
ED50 [2]: > 10 mg/kg

CCCCCCc1cc2c(=O)oc(C(=O)OCC)nc2s1
Activity [6]: inactive

CCOC(=O)c1nc2sc(CC)c(I)c2c(=O)[nH]1
ED50 [2]: 8.1 mg/kg

CCOC(=O)c1nc2sc(CC)c(C)c2c(=O)o1
Activity [7]: inactive

Cc1c(CC(C)C)sc2nc(C(=O)[O-])nc([O-])c12.O.[K+].[K+]
ED50 [2]: 2.7 mg/kg | ED50 [5]: 0.14 mg/kg

CCc1cc2c([O-])nc(C(=O)[O-])nc2s1.O.[Na+].[Na+]
inhibition at 20 µM [8]: 73% | ED50 [2]: 13 mg/kg | ED50 [5]: 1.2 mg/kg | inhibition at 1.25 µM [9]: 22% | inhibition at 5 µM [10]: 51%

CC(C)c1cc2c([O-])nc(C(=O)[O-])nc2s1.O.[Na+].[Na+]
ED50 [2]: > 10 mg/kg | ED50 [5]: 1 mg/kg

O.O=C([O-])c1nc([O-])c2c3c(sc2n1)CCCC3.[Na+].[Na+]
ED50 [2]: 50 mg/kg

CCCCCCc1sc2nc(C(=O)OCC)[nH]c(=O)c2c1C
ED50 [2]: 50 mg/kg

CCOC(=O)c1nc2sc(CC)cc2c(=O)[nH]1
inhibition [11]: Dose-dependent effect | ED50 ([11]; intraduodenal): 1 mg/kg | inhibition at 20 µM [8]: 82% | Drug metabolism [12]: metabolite_detected | ED50 [2]: 2.4 mg/kg | Activity [1]: Active | inhibition at 1.25 µM [9]: 19% | inhibition in vivo at 0.39 mg/kg [13]: 2.7% | inhibition in vivo at 0.78 mg/kg [14]: 29.2% | inhibition in vivo at 3.125 mg/kg [15]: 17.1% | inhibition in vivo at 0.78 mg/kg [16]: 27.8% | inhibition in vivo at 0.39 mg/kg [17]: 4.3% | inhibition in vivo at 0.39 mg/kg [18]: 48.7% | inhibition [19]: Dose-dependent effect | ED50 ([19]; intraduodenal): 1 mg/kg | inhibition in vivo at 3.125 mg/kg [20]: 18.9% | inhibition in vivo at 0.78 mg/kg [21]: 5.2% | inhibition in vivo at 0.39 mg/kg [22]: 48.8% | inhibition in vivo at 3.125 mg/kg [23]: 42.4% | inhibition in vivo at 0.78 mg/kg [24]: 51.8% | inhibition at 5 µM [10]: 55% | inhibition in vivo at 3.125 mg/kg [25]: 53.6%

CCOC(=O)c1nc2sc(CC)c(N)c2c(=O)[nH]1
ED50 [2]: 10 mg/kg

CCOC(=O)c1nc2sc(C(C)=O)c(C)c2c(=O)[nH]1
ED50 [2]: 25 mg/kg

CCCCCCc1cc2c([O-])nc(C(=O)[O-])nc2s1.O.[Na+].[Na+]
ED50 [2]: 17.7 mg/kg

CCOC(=O)c1nc2sc(CC(C)C)c(C)c2c(=O)o1
Activity [7]: inactive

CCCCCCc1sc2nc(C(=O)OCC)oc(=O)c2c1C
ED50 [2]: 8.2 mg/kg

CCOC(=O)c1nc2scc(C)c2c(=O)[nH]1
ED50 [2]: 50 mg/kg

CCOC(=O)c1nc2sc(C(C)C)cc2c(=O)[nH]1
ED50 [2]: 17.9 mg/kg

CCOC(=O)c1nc2sc(C(C)=O)c(C)c2c(=O)o1
Activity [7]: inactive
